An excerpt weighted towards active compounds, which were near 5.8% of everything screened.
IDH1 R132H inh – inhibitors of human IDH1 R132H; O75874; hit rate 0.18% among 70,000; IDH1 R132H reductase, diaphorase/resazurin fluorescence, 60 min; inhibition, % at 10 µM; in the data active = inhibition above about 34%; inconclusive = no clear call, values can overlap the other calls; inactive = below about 11%
Target sequence (O75874 whole entry R132H): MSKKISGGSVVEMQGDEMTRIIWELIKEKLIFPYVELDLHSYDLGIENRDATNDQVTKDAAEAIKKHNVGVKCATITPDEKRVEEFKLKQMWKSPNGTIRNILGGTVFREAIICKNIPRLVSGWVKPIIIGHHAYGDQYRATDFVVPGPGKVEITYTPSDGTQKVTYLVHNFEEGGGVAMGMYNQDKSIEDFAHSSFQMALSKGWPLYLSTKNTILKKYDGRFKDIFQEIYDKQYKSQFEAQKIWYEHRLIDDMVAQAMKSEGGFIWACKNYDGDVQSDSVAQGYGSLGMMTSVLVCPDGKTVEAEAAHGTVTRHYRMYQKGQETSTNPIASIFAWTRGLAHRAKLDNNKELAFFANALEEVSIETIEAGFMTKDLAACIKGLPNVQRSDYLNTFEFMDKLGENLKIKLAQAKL
GASC1 inh – inhibitors of human demethylase GASC-1 KDM4C; Q9H3R0; GST-KDM4C 2-372, H3K9me3 peptide, LANCE TR-FRET; inhibition, % at 12.5 µM; hit rate 0.15% among 96,000; AID 720574;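 active = mean replicate inhibition above about 25%, with at least 55% of replicates also reaching it, limit read from the data, passing the limit was not always enough; inconclusive = only one of those two conditions met; inactive = neither condition met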
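System: N-terminal GST-fused human GASC-1 (KDM4C) fragment, residues 2-372; amount: enzyme final amount 10 nM; incubation: reaction 30 min RT, detection step 1 h RT; medium: HEPES buffer, pH 7.5, plus ascorbate; technique: LANCE TR-FRET, Eu antibody, ULight-streptavidin, EDTA, ex 340 nm, em 618/671 nm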
T cruzi growth-1 – inhibitors of T. cruzi proliferation; T. cruzi beta-gal in NIH3T3, GalScreen luminescence, 90 h; inhibition, % at 8.34 µM; hit rate 5.9% among 77,000;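 active = mean inhibition above about 93%, with at least 55% of replicates each passing it, limit read from the data, passing the limit was not always enough; inconclusive = only one of those two conditions holds; inactive = neither condition holds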
Pf Dd2 growth – inhibitors of Plasmodium falciparum Dd2 growth; P. falciparum Dd2 growth, SYBR Green, 72 h; active compounds read low; activity change, % at 10 µM; hit rate 2.3% among 94,000; AID 1159554; in the data active = activity change below about -80%; inconclusive = no clear call, values can overlap the other calls
T cruzi growth-2 – inhibitors of T. cruzi proliferation | shares compounds with T cruzi growth-1 | T. cruzi beta-gal in NIH3T3, GalScreen luminescence, 90 h | inhibition, % at 8.35 µM | hit rate 72% among 5,600;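 active = mean replicate inhibition above about 95% and at least 55% of replicates individually reaching it, limit read from the data; inconclusive = only one of the two criteria is met; inactive = neither criterion is met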
T cruzi growth-3 – Trypanosoma cruzi proliferation inhibition; inhibition, % at 2.09 µM; shares compounds with T cruzi growth-1; hit rate 21% among 5,600; T. cruzi beta-gal in NIH3T3, GalScreen luminescence, 90 h;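 active = mean inhibition above about 95%, with at least 55% of replicates also reaching it, limit read from the data; inconclusive = meets just one of the two conditions; inactive = meets neither condition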
3T3 cytotox – kills mouse NIH/3T3 fibroblasts. shares compounds with T cruzi growth-1. NIH/3T3 viability, CellTiter-Glo ATP luminescence, 90 h. cytotoxicity (signal decrease), % at 8.35 µM. hit rate 14% among 5,600;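 active = mean signal decrease across replicates above about 35% based on untreated-well scatter, with enough replicates individually passing, limit read from the data; inconclusive = no rule stated though some were filed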
3T3 cytotox 2 – cytotoxicity in mouse NIH/3T3 fibroblasts; shares compounds with T cruzi growth-1; NIH/3T3 viability, CellTiter-Glo ATP luminescence, 90 h; inhibition, % at 24.9 µM; hit rate 56% among 5,600; AID 651744;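 active = mean loss of cell viability signal at or above a set limit, and enough replicates individually reaching it; inconclusive = meets only the mean limit or only the replicate share; inactive = meets neither condition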
Large screens that a line does not name were inactive (follow-up assays come after a bar, where shown).

COc1cccc(-c2ccc([C@H]3[C@H]4CN(C(=O)NC(C)C)CCCCN4[C@H]3CO)cc2)c1	none (no result: IDH1 R132H inh)
C[C@H]1CN([C@@H](C)CO)C(=O)Cc2cc(NC(=O)C3CCCCC3)ccc2O[C@H]1CN(C)Cc1ccncc1	none
COc1ccccc1-c1ccc2c(c1)O[C@@H](CN(C)S(=O)(=O)c1ccc(C)cc1)[C@H](C)CN([C@H](C)CO)S2(=O)=O	T cruzi growth-1 127, Pf Dd2 growth -84 | T cruzi growth-2 105 | T cruzi growth-3 103 | 3T3 cytotox inactive | 3T3 cytotox 2 45
C[C@@H]1CN([C@@H](C)CO)C(=O)c2c(c3ccccc3n2C)-c2ccccc2CO[C@@H]1CN(C)S(C)(=O)=O	none
O=C(c1cccc(F)c1)N1CCCCN2[C@H](C1)[C@@H](c1ccc(C#CC3(O)CCCC3)cc1)[C@@H]2CO	none (no result: IDH1 R132H inh)
COc1ccccc1NC(=O)N(C)C[C@H]1OCc2ccccc2-c2c(n(C)c3ccccc23)C(=O)N([C@@H](C)CO)C[C@@H]1C	none (no result: IDH1 R132H inh)
CC(C)C#Cc1ccc2c(c1)O[C@H](CN(C)Cc1cccnc1)[C@@H](C)CN([C@@H](C)CO)S2(=O)=O	T cruzi growth-1 93 (no result: IDH1 R132H inh) | T cruzi growth-2 108 | T cruzi growth-3 102 | 3T3 cytotox 42 | 3T3 cytotox 2 106
CC(=O)N1CCCCN2[C@H](C1)[C@H](c1ccc(-c3ccc(C)cc3)cc1)[C@@H]2CO	T cruzi growth-1 100 (no result: IDH1 R132H inh) | T cruzi growth-2 106 | T cruzi growth-3 inactive | 3T3 cytotox inactive | 3T3 cytotox 2 29
C[C@H](CO)N1C[C@H](C)[C@H](CN(C)C(=O)Nc2ccccc2)OCCCC[C@H](C)Oc2ccc(NS(=O)(=O)c3ccc(Cl)cc3)cc2C1=O	GASC1 inh 78.7, T cruzi growth-1 124.1 (no result: IDH1 R132H inh) | T cruzi growth-2 110.3 | T cruzi growth-3 inactive | 3T3 cytotox inactive | 3T3 cytotox 2 inactive
O=C(c1ccccn1)N1CC[C@@H]2[C@H]1c1cc(-c3ccc(F)cc3)ccc1N[C@@H]2CO	T cruzi growth-1 105 (no result: IDH1 R132H inh) | T cruzi growth-2 107 | T cruzi growth-3 inactive | 3T3 cytotox inactive | 3T3 cytotox 2 30
CCOC(=O)Cc1[nH]nc2c1C(C(C)C)C(C#N)=C(N)O2 (stereo unspecified)	none (no result: GASC1 inh, T cruzi growth-1, Pf Dd2 growth)
Cc1ccc(S(=O)(=O)Nc2ccc3c(c2)C(=O)N([C@H](C)CO)C[C@@H](C)[C@@H](CN(C)Cc2ccc4c(c2)OCO4)OCCCC[C@@H](C)O3)cc1	T cruzi growth-1 inconclusive | T cruzi growth-2 105 | T cruzi growth-3 inactive | 3T3 cytotox inactive | 3T3 cytotox 2 102
C[C@H]1CN([C@@H](C)CO)C(=O)Cc2cc(NC(=O)Nc3cccc4ccccc34)ccc2O[C@H]1CN(C)Cc1ccc(Oc2ccccc2)cc1	none
O=C(C[C@@H]1CC[C@@H]2[C@H](COC[C@H](O)CN2CC2CC2)O1)NCc1ccc(Cl)cc1	none (no result: IDH1 R132H inh)
COc1ccc(NC(=O)Nc2ccc3c(c2)C(=O)N([C@@H](C)CO)C[C@H](C)[C@H](CN(C)Cc2ccc(Cl)c(Cl)c2)OCCCC[C@@H](C)O3)cc1	T cruzi growth-1 125 | T cruzi growth-2 101 | T cruzi growth-3 115 | 3T3 cytotox inactive | 3T3 cytotox 2 inactive
CNC[C@H]1OCCCC[C@@H](C)Oc2ccc(NC(=O)c3ccncc3)cc2C(=O)N([C@@H](C)CO)C[C@@H]1C	none
C[C@@H]1CCCCO[C@H](CN(C)S(=O)(=O)c2ccc(F)cc2)[C@H](C)CN([C@@H](C)CO)C(=O)c2cc(NC(=O)Nc3ccc4c(c3)OCO4)ccc2O1	T cruzi growth-1 100.1, Pf Dd2 growth -81.3 (no result: IDH1 R132H inh) | T cruzi growth-2 102.2 | T cruzi growth-3 inactive | 3T3 cytotox inactive | 3T3 cytotox 2 inactive
CCCC#Cc1ccc2c(c1)O[C@@H](CN(C)C(=O)c1ccncc1)[C@@H](C)CN([C@@H](C)CO)S2(=O)=O	T cruzi growth-1 108 | T cruzi growth-2 106 | T cruzi growth-3 inactive | 3T3 cytotox inactive | 3T3 cytotox 2 49

Assay outcomes: PubChem BioAssay, Broad Institute
